Data set [1] concerns Pseudomonas aeruginosa. As to the kind of experiment: Antibiotic adjuvant activity against Rifampicin-treated Pseudomonas aeruginosa ATCC 9027 assessed as bacterial growth inhibition by broth microdilution assay. Format: functional. In outline:
(§1)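 Broth microdilution per CLSI M100-S23. Antibiotics spanned 0–256 µg/mL (in DMSO or water), combined with adjuvant at 20, 50 or 100 µM (in DMSO). Inoculum was a 4–6 h culture in full-strength TSB. Plates ran 12–18 h at 37 °C, each treatment in triplicate. OD590 was blank-subtracted and normalized to vehicle growth. MIC is the lowest concentration giving ≥90% inhibition.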
On the technique in general: In broth dilution the organism is exposed to a series of concentrations in liquid medium.

For data set [2], the system named is Pseudomonas aeruginosa. Briefly: Antibiotic adjuvant activity against Erythromycin-treated Pseudomonas aeruginosa ATCC 9027 assessed as bacterial growth inhibition by broth microdilution assay. Format: functional. In outline: as §1
Data set [3] has as its system Pseudomonas aeruginosa. Briefly: Antibiotic adjuvant activity against Kanamycin-treated Pseudomonas aeruginosa ATCC 9027 assessed as bacterial growth inhibition by broth microdilution assay. Format: functional. Put shortly:
as §1

Data set [4] relates to Pseudomonas aeruginosa. As to the kind of experiment: Antibiotic adjuvant activity against Novobiocin-treated Pseudomonas aeruginosa ATCC 9027 assessed as bacterial growth inhibition by broth microdilution assay. Format: functional. Put shortly:
as §1

In data set [5] the test system is Escherichia coli. Briefly: Antibiotic adjuvant activity against Rifampicin-treated wild type Escherichia coli ATCC 25922 assessed as bacterial growth inhibition by broth microdilution assay. Format: functional. Put shortly:
as §1

Data set [6] deals with Escherichia coli. As to the kind of experiment: Antibiotic adjuvant activity against Ampicillin-treated wild type Escherichia coli ATCC 25922 assessed as bacterial growth inhibition by broth microdilution assay. Format: functional. In outline:
as §1

Data set [7] deals with Escherichia coli. Briefly: Antibiotic adjuvant activity against Kanamycin-treated wild type Escherichia coli ATCC 25922 assessed as bacterial growth inhibition by broth microdilution assay. Format: functional. Put shortly:
as §1

Data set [8] deals with Pseudomonas aeruginosa. Briefly: Antibiotic adjuvant activity against Ampicillin-treated Pseudomonas aeruginosa ATCC 9027 assessed as bacterial growth inhibition by broth microdilution assay. Format: functional. Put shortly: as §1
In data set [9] the test system is Escherichia coli. As to the kind of experiment: Antibiotic adjuvant activity against Penicillin G-treated wild type Escherichia coli ATCC 25922 assessed as bacterial growth inhibition by broth microdilution assay. Format: functional. In outline:
as §1

In data set [10] the test system is Pseudomonas aeruginosa. Briefly: Antibiotic adjuvant activity against Erythromycin-treated Pseudomonas aeruginosa ATCC 9027 assessed as fold reduction in bacterial growth inhibition by broth microdilution assay. Format: functional.
Data set [11] in a line: Drug uptake in Pseudomonas aeruginosa ATCC 9027 assessed as drug accumulation across outer membrane. Format: ADME. In outline: (§2)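 Cells were washed twice in PBS, aliquoted and pre-shaken 10 min at 37 °C. Compound was added and incubated 10 min at 37 °C, with CFU counted before and after. Samples were spun through cold silicone oil. Supernatants were quantified by LC-MS single-ion monitoring against calibration curves.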

The test system of data set [12] is Escherichia coli. Briefly: Antibiotic adjuvant activity against Erythromycin-treated wild type Escherichia coli ATCC 25922 assessed as bacterial growth inhibition by broth microdilution assay. Format: functional. In outline:
as §1

A short description of data set [13]: Drug uptake in wild type Escherichia coli ATCC 25922 assessed as drug accumulation across outer membrane. Format: ADME. In outline: as §2
Data set [14] has as its system Escherichia coli. Briefly: Antibiotic adjuvant activity against Novobiocin-treated wild type Escherichia coli ATCC 25922 assessed as bacterial growth inhibition by broth microdilution assay. Format: functional. Put shortly: as §1
Data set [15] deals with Pseudomonas aeruginosa. As to the kind of experiment: Antibiotic adjuvant activity against Penicillin G-treated Pseudomonas aeruginosa ATCC 9027 assessed as bacterial growth inhibition by broth microdilution assay. Format: functional. In outline:
as §1

Data set [16] has as its system Escherichia coli. Briefly: Antibiotic adjuvant activity against Novobiocin-treated wild type Escherichia coli ATCC 25922 assessed as fold reduction in bacterial growth inhibition by broth microdilution assay. Format: functional.
The test system of data set [17] is Pseudomonas aeruginosa. Briefly: Antibacterial activity against Pseudomonas aeruginosa ATCC 9027 assessed as bacterial growth inhibition at 1000 ug/ml by broth microdilution assay. Format: functional.
In data set [18] the test system is Escherichia coli. Briefly: Antibiotic adjuvant activity against Erythromycin-treated wild type Escherichia coli ATCC 25922 assessed as fold reduction in bacterial growth inhibition by broth microdilution assay. Format: functional.
For data set [19], the system named is Escherichia coli. Briefly: Antibacterial activity against wild type Escherichia coli ATCC 25922 assessed as bacterial growth inhibition at 100 ug/ml by broth microdilution assay. Format: functional.
Data set [20] relates to Escherichia coli. As to the kind of experiment: Antibacterial activity against wild type Escherichia coli ATCC 25922 assessed as bacterial growth inhibition by broth microdilution assay. Format: functional.
In data set [21] the test system is Pseudomonas aeruginosa. As to the kind of experiment: Antibacterial activity against Pseudomonas aeruginosa ATCC 9027 assessed as bacterial growth inhibition by broth microdilution assay. Format: functional.

Values after ≈ are worked out from the molar mass of the structure shown.

The term MIC denotes the lowest concentration that inhibits growth of the organism. The inhibition is the change of the read-out against control, counted positive when it falls.

On to `Cl.Cl.N=C(N)c1ccc(NC(=O)CCC(=O)Nc2ccc(C(=N)N)cc2)cc1`, for which the MIC in data set [1] is 16 µg/mL; in data set [2] it was 64 µg/mL; in [3] it was over 64 µg/mL; in data set [4], 256 µg/mL; in data set [5] it was 4 µg/mL; in data set [6], 16 µg/mL. The MIC in data set [7] is 64 µg/mL; in [8], 128 µg/mL; in [9], 64 µg/mL; in data set [12], 128 µg/mL; in data set [14], 64 µg/mL; in data set [15] it was over 256 µg/mL. Also, the “fold change (FC)” value in [10] was 2. Also, the results for the Drug uptake in data set [11] and in data set [13] were 0.9 nmol and 1 nmol, respectively.
Turning to `Cl.Cl.N=C(N)Nc1ccc(NC(=O)CCC(=O)Nc2ccc(NC(=N)N)cc2)cc1`, the MIC is 16 µg/mL in data set [1]; 64 µg/mL in data set [2]; over 64 µg/mL in data set [3]; 256 µg/mL in data set [4]; 8 µg/mL in [5]; 16 µg/mL in data set [6]. Moreover, the MIC was 64 µg/mL in data set [7]; 128 µg/mL in data set [8]; 64 µg/mL in [9]; 64 µg/mL in [12]; 64 µg/mL in data set [14]; over 256 µg/mL in data set [15]. The “fold change (FC)” value in [16], in data set [10] and in data set [18] was 2 throughout. For the same compound, the inhibition at 1000 µg/mL in [17] amounted to 33%. Further, the Drug uptake in [11] and in [13] was 1.1 nmol throughout. Further, the inhibition at 100 µg/mL in data set [19] was determined as 18%.
`Cl.Cl.N=C(N)Nc1ccc(NC(=O)CCC(=O)Nc2ccc(N)cc2)cc1`: the MIC in data set [1] is 16 µg/mL; in data set [2], 64 µg/mL; in [3], over 64 µg/mL; in data set [4], 256 µg/mL; in data set [5], 8 µg/mL; in [6], 16 µg/mL. The MIC was 64 µg/mL in [7]; 128 µg/mL in data set [8]; 64 µg/mL in data set [9]; 64 µg/mL in data set [12]; 64 µg/mL in [14]; over 256 µg/mL in data set [15]. For the same compound, the “fold change (FC)” value in data set [10] and in data set [18] was 2 in each case. Also, the Drug uptake in data set [11] is 0.3 nmol; in data set [13], 1.3 nmol.
For `Cl.Cl.Nc1ccc(NC(=O)CCC(=O)Nc2ccc(N)cc2)cc1`, the MIC in data set [1] was 16 µg/mL; in data set [2], 64 µg/mL; in data set [3], over 64 µg/mL; in data set [4] it was 256 µg/mL; in data set [5] it was 8 µg/mL; in [6], 16 µg/mL. In addition, the MIC in data set [7] is 64 µg/mL; in data set [8] it was 128 µg/mL; in data set [9], 64 µg/mL; in data set [12], 128 µg/mL; in [14], 128 µg/mL; in data set [15], over 256 µg/mL. Moreover, the “fold change (FC)” value in data set [10] was determined as 2. In addition, the Drug uptake was found to be 2 nmol in data set [11] and 3.3 nmol in [13].
As to `CC1(C)S[C@@H]2[C@H](NC(=O)[C@H](N)c3ccccc3)C(=O)N2[C@H]1C(=O)O` [AMPICILLIN], the MIC came to 16 µg/mL (≈ 45.8 µM) in data set [20] and 128 µg/mL (≈ 366 µM) in data set [21]. In addition, the Drug uptake in [11] and in data set [13] was under 0.06 nmol in each case.
Consider `O=C(O)c1cn(C2CC2)c2cc(N3CCNCC3)c(F)cc2c1=O` [CIPROFLOXACIN], for which the Drug uptake in data set [11] came out at 1.8 nmol; in data set [13] it was 2.4 nmol.
For the compound `CC[C@H]1OC(=O)[C@H](C)[C@@H](O[C@H]2C[C@@](C)(OC)[C@@H](O)[C@H](C)O2)[C@H](C)[C@@H](O[C@@H]2O[C@H](C)C[C@H](N(C)C)[C@H]2O)[C@](C)(O)C[C@@H](C)C(=O)[C@H](C)[C@@H](O)[C@]1(C)O` [ERYTHROMYCIN], the MIC in data set [20] and in data set [21] was 128 µg/mL (≈ 174 µM) in each case.
Consider `NC[C@H]1O[C@H](O[C@H]2[C@H](O)[C@@H](O[C@H]3O[C@H](CO)[C@@H](O)[C@H](N)[C@H]3O)[C@H](N)C[C@@H]2N)[C@H](O)[C@@H](O)[C@@H]1O` [KANAMYCIN], for which the MIC was 64 µg/mL (≈ 132 µM) in [20] and over 64 µg/mL in data set [21].
On to `CO[C@@H]1[C@@H](OC(N)=O)[C@@H](O)[C@H](Oc2ccc3c(O)c(NC(=O)c4ccc(O)c(CC=C(C)C)c4)c(=O)oc3c2C)OC1(C)C` [NOVOBIOCIN], for which the figures for the MIC in data set [20] and in data set [21] were 128 µg/mL (≈ 209 µM) and 256 µg/mL (≈ 418 µM), respectively.
In the case of `CC1(C)S[C@@H]2[C@H](NC(=O)Cc3ccccc3)C(=O)N2[C@H]1C(=O)O` [PENICILLIN G], the MIC in data set [20] is 64 µg/mL (≈ 191 µM); in [21], over 256 µg/mL.
As for `CO[C@H]1/C=C/O[C@@]2(C)Oc3c(C)c(O)c4c(O)c(c(/C=N/N5CCN(C)CC5)c(O)c4c3C2=O)NC(=O)/C(C)=C\C=C\[C@H](C)[C@H](O)[C@@H](C)[C@@H](O)[C@@H](C)[C@H](OC(C)=O)[C@@H]1C` [RIFAMPIN], the results for the MIC in data set [20] and in data set [21] were 8 µg/mL (≈ 9.72 µM) and 16 µg/mL (≈ 19.4 µM), respectively.

The record behind these values is ChEMBL document CHEMBL5104205, “Design and evaluation of poly-nitrogenous adjuvants capable of potentiating antibiotics in Gram-negative bacteria” (RSC Med Chem, 2022).
